ChEMBL document CHEMBL4265871, “Novel alkylated azoles as potent antifungals” (Eur J Med Chem, 2017)
≈ marks a conversion by molar mass, not a printed value. Calls of active or inactive are those of the source. The rule behind the calls is not given here.

What was measured:
Candida albicans [1] = experiment: Antifungal activity against Candida albicans ATCC 64124 incubated for 48 hrs by modified CLSI M27-A3 protocol based method; assay type: functional; details: ATCC 64124, 48 h
Candida albicans [2] = experiment: Antifungal activity against ITC and FLC-susceptible Candida albicans ATCC MYA-2876 incubated for 48 hrs by modified CLSI M27-A3 protocol based method; assay type: functional; details: ATCC MYA-2876, 48 h
How it was run: (§1)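 Because these Candida strains show trailing growth, MIC-2 was read, meaning 50% growth inhibition. Caspofungin and voriconazole were tested here; other controls came from earlier work.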

Candida albicans [3] = experiment: Antifungal activity against ITC and FLC-resistant Candida albicans ATCC MYA-90819 incubated for 48 hrs by modified CLSI M27-A3 protocol based method; assay type: functional; details: ATCC MYA-90819, 48 h
Candida albicans [4] = experiment: Antifungal activity against ITC and FLC-susceptible Candida albicans ATCC MYA-2310 incubated for 48 hrs by modified CLSI M27-A3 protocol based method; assay type: functional; details: ATCC MYA-2310, 48 h
Candida albicans [5] = experiment: Antifungal activity against ITC and FLC-resistant Candida albicans ATCC 1237 incubated for 48 hrs by modified CLSI M27-A3 protocol based method; assay type: functional; details: ATCC 1237, 48 h; how it was run: as §1
Nakaseomyces glabratus = experiment: Antifungal activity against Candida glabrata ATCC 2001 incubated for 48 hrs by modified CLSI M27-A3 protocol based method; assay type: functional; details: ATCC 2001, 48 h
Candida parapsilosis = experiment: Antifungal activity against Candida parapsilosis ATCC 22019 incubated for 48 hrs by modified CLSI M27-A3 protocol based method; assay type: functional; details: Lodderomyces parapsilosis, ATCC 22019, 48 h; read-out: MIC100
How it was run: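 For C. albicans ATCC 10231, C. krusei ATCC 6258 and C. parapsilosis ATCC 22019, MIC-0 was read, meaning complete growth inhibition. For azole controls, MIC-2 (50% growth inhibition) was reported instead. Caspofungin and voriconazole were tested here; other controls came from earlier work.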

Aspergillus nidulans = experiment: Antifungal activity against Aspergillus nidulans ATCC 38163 incubated for 48 hrs by CLSI M38-A2 protocol based method; assay type: functional; details: ATCC 38163, 48 h, read-out: MIC100
Candida albicans [6] = experiment: Fungistatic activity against Candida albicans ATCC 10231 at 0.5 times MIC incubated for 3 to 12 hrs by time kill assay; assay type: functional, organism-based
Candida albicans [7] = experiment: Effect on growth of Candida albicans ATCC 10231 assessed as increase in microbial growth at 0.5 times MIC incubated for 24 hrs by time kill assay; assay type: functional
Candida albicans [8] = experiment: Fungistatic activity against Candida albicans ATCC 10231 at 1 times MIC incubated for 3 to 12 hrs by time kill assay; assay type: functional, organism-based
Candida albicans [9] = experiment: Fungistatic activity against Candida albicans ATCC 10231 assessed as reduction in microbial growth at 1 times MIC incubated for 24 hrs by time kill assay; assay type: functional
Candida albicans [10] = experiment: Fungicidal activity against Candida albicans ATCC 10231 assessed as reduction in microbial growth at 4 times MIC incubated for 9 hrs by time kill assay; assay type: functional
Candida albicans [11] = experiment: Induction of membrane permeabilization in Candida albicans ATCC 10231 at 1 to 4 times MIC incubated for 1 hr by propidium iodide staining based fluorescence microscopy; assay type: functional, organism-based
How it was run: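 C. albicans ATCC 10231 treated at 1× and 4× MIC and stained with propidium iodide, a membrane-impermeant dye, to detect membrane damage. Untreated cells, FLC (7.8 µg/mL) and KANB (C14) (7.8 µg/mL) serve as comparators.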

[12] = Selectivity index, ratio of EC50 for toxicity in human BEAS2B cells to MIC50 for antifungal activity against ITC and FLC-susceptible Candida albicans ATCC MYA-2876; assay type: cell-based; details: BEAS-2B cells, read-out: Selectivity Index
How it was run: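 Ratio of the compound's EC50 against BEAS-2B cells to its MIC against the named C. albicans strain. […] For C. albicans strains other than ATCC 10231, trailing growth meant MIC-2 was taken, meaning 50% growth inhibition.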

[13] = Selectivity index, ratio of EC50 for toxicity in human A549 cells to MIC50 for antifungal activity against ITC and FLC-susceptible Candida albicans ATCC MYA-2310; assay type: cell-based; details: read-out: Selectivity Index
How it was run: (§2)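 Selectivity index is the EC50 against the mammalian line (A549 or BEAS-2B) divided by the MIC against the given fungal strain.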

[14] = Selectivity index, ratio of EC50 for toxicity in human A549 cells to MIC50 for antifungal activity against ITC and FLC-resistant Candida albicans ATCC 1237; assay type: cell-based; details: read-out: Selectivity Index; how it was run: as §2
[15] = Selectivity index, ratio of EC50 for toxicity in human BEAS2B cells to MIC50 for antifungal activity against ITC and FLC-resistant Candida albicans ATCC 1237; assay type: cell-based; details: BEAS-2B cells, read-out: Selectivity Index; how it was run: as §2
[16] = Selectivity index, ratio of […] for toxicity in human A549 cells to MIC50 for antifungal activity against Aspergillus flavus ATCC MYA-3631; assay type: cell-based; details: read-out: Selectivity Index
Candida albicans [17] = experiment: Antifungal activity against Candida albicans ATCC 10231 at 0.5 to 4 times MIC incubated for 3 to 24 hrs by time kill assay
Candida albicans [18] = experiment: Antifungal carryover activity against Candida albicans ATCC 10231 assessed as 25% reduction in colony counts at 0.5 to 4 times MIC
[19] = Selectivity index, ratio of EC50 for toxicity in human A549 cells to MIC for antifungal activity against Candida parapsilosis ATCC 22019
[20] = Selectivity index, ratio of EC50 for toxicity in human BEAS2B cells to MIC for antifungal activity against Candida parapsilosis ATCC 22019; details: BEAS-2B cells
A549 = experiment: Toxicity in human A549 cells assessed as cell viability at 15.6 ug/ml incubated for 24 hrs by resazurin dye based assay; details: a549, 24 h
BEAS-2B [21] = experiment: Toxicity in human BEAS2B cells assessed as cell viability at 15.6 ug/ml incubated for 24 hrs by resazurin dye based assay
Candida albicans [22] = experiment: Effect on sterol composition in Candida albicans ATCC 64124 assessed as lanosterol level at 1.95 ug/mL incubated for 10 mins by LC-MS analysis (reference value: 29.38%)
Candida albicans [23] = experiment: Effect on sterol composition in Candida albicans ATCC 10231 assessed as ergosterol level at 0.125 ug/mL incubated for 10 mins by GC-MS analysis (reference value: 91.15%)
Candida albicans [24] = experiment: Effect on sterol composition in Candida albicans ATCC 10231 assessed as unknown sterol level at 0.125 ug/mL incubated for 10 mins by GC-MS analysis (reference value: 1.88 to 2.78%)
BEAS-2B [25] = experiment: Toxicity in human BEAS2B cells assessed as reduction in cell viability up to 7.8 ug/ml incubated for 24 hrs by resazurin dye based assay

Row | Structure (SMILES) | MIC50 (Candida albicans [1]) [µM] | MIC50 (Candida albicans [2]) [µM] | MIC50 (Candida albicans [3]) [µM] | MIC50 (Candida albicans [4]) [µM] | MIC50 (Candida albicans [5]) [µM] | MIC50 (Nakaseomyces glabratus) [µM] | MIC (Candida parapsilosis) [µM] | MIC (Aspergillus nidulans) [µM] | Activity (Candida albicans [6]) | Activity (Candida albicans [7]) [log10CFU] | Activity (Candida albicans [8]) | Activity (Candida albicans [9]) [log10CFU] | Activity (Candida albicans [11]) | selectivity ratio [12] | selectivity ratio [13] | selectivity ratio [14] | selectivity ratio [15] | selectivity ratio [16] | selectivity ratio [19] | selectivity ratio [20] | other results
1 | CCCCCCC(O)(Cn1cncn1)c1ccc(F)cc1F (configuration not stated) | 25.2 (≈ 7.8 µg/mL) | 6.3 (≈ 1.95 µg/mL) | 6.3 (≈ 1.95 µg/mL) | 12.6 (≈ 3.9 µg/mL) | 6.3 (≈ 1.95 µg/mL) | 12.6 (≈ 3.9 µg/mL) | < 0.1 | 1.6 (≈ 0.495 µg/mL) | Active | 1 | Active | 1 | inactive | 16 | 9 | 18 | 16 | 2 | 1170 | 1040 | Activity (Candida albicans [10]): >=2 log10CFU; Activity (Candida albicans [17]): Dose-dependent effect; Activity (Candida albicans [18]): inactive
2 | CCCCCCC(O)(Cn1cncn1)c1ccc(Cl)cc1Cl (configuration not stated) | 5.7 (≈ 1.95 µg/mL) | 2.8 (≈ 0.958 µg/mL) | 5.7 (≈ 1.95 µg/mL) | 5.7 (≈ 1.95 µg/mL) | 5.7 (≈ 1.95 µg/mL) | 5.7 (≈ 1.95 µg/mL) | < 0.09 | 1.4 (≈ 0.479 µg/mL) | Active | 1 | Active | 0.25 | inactive | 29 | 10 | 10 | 14 | 5 | 667 | 933 | viability (A549): > 85%; viability (BEAS-2B [21]): > 85%; Activity (Candida albicans [17]): Dose-dependent effect; Activity (Candida albicans [18]): inactive; Activity (Candida albicans [22]): 28.99%; Activity (Candida albicans [23]): 49%; Activity (Candida albicans [24]): 4.36 - 5.57%
3 | CCCCCCCCC(O)(Cn1cncn1)c1ccc(F)cc1F (configuration not stated) | 11.6 (≈ 3.91 µg/mL) | 5.8 (≈ 1.96 µg/mL) | 5.8 (≈ 1.96 µg/mL) | 5.8 (≈ 1.96 µg/mL) | 5.8 (≈ 1.96 µg/mL) | 5.8 (≈ 1.96 µg/mL) | ≤ 0.18 | 1.4 (≈ 0.472 µg/mL) | – | – | – | – | inactive | 7 | 6 | 6 | 7 | 0.4 | 200 | 217 | Activity (BEAS-2B [25]): Non-Toxic
